Where only a bound is given, the exact number is not on record here.

Data set [1] deals with Vero C1008. The experiment in a line: Cytotoxicity against African green monkey Vero E6 cells assessed as reduction in cell viability incubated for 72 hrs by CCK8 assay. In kind it is toxicity, cell-based. The note with it: chlorocebus sabaeus, vero c1008, 72 h. The method in brief:
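Vero E6 cells were seeded and grown overnight, then exposed to a range of compound concentrations for 72 h. Viability was read by CCK8. Triplicate.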
(In general: Tetrazolium assays rely on reduction of a dye to a coloured formazan, in cell work by metabolically active cells.)

The subject of data set [2] is SARS-CoV-2. The experiment in a line: Antiviral activity against Severe acute respiratory syndrome coronavirus 2 infected in African green monkey Vero E6 cells assessed as inhibition of viral cytopathic effect at 0.064 uM incubated for 72 hrs by CCK8 assay relative to control. More on the design: scale not given: the % may be the effect or the level left. Type of data set: functional.

For data set [3], the system named is SARS-CoV-2. Description: Antiviral activity against Severe acute respiratory syndrome coronavirus 2 infected in African green monkey Vero E6 cells assessed as inhibition of viral cytopathic effect at 0.32 uM incubated for 72 hrs by CCK8 assay relative to control. More on the design: scale not given: the % may be the effect or the level left. In kind it is functional.

Data set [4] concerns SARS-CoV-2. The experiment in a line: Antiviral activity against Severe acute respiratory syndrome coronavirus 2 infected in African green monkey Vero E6 cells assessed as inhibition of viral cytopathic effect at 1.6 uM incubated for 72 hrs by CCK8 assay relative to control. In kind it is functional. More on the design: scale not given: the % may be the effect or the level left.

For data set [5], the system named is SARS-CoV-2. The experiment in a line: Antiviral activity against Severe acute respiratory syndrome coronavirus 2 infected in African green monkey Vero E6 cells assessed as inhibition of viral cytopathic effect at 8 uM incubated for 72 hrs by CCK8 assay relative to control. In kind it is functional. Also on record: scale not given: the % may be the effect or the level left. (In general: Damage to the host cells serves as the signal in cytopathic effect assays.)

Data set [6] relates to SARS-CoV-2. Description: Antiviral activity against Severe acute respiratory syndrome coronavirus 2 infected in African green monkey Vero E6 cells assessed as inhibition of viral cytopathic effect at 40 uM incubated for 72 hrs by CCK8 assay relative to control. Type of data set: functional. Also on record: scale not given: the % may be the effect or the level left.
Data set [7] relates to SARS-CoV-2. The experiment in a line: Antiviral activity against Severe acute respiratory syndrome coronavirus 2 infected in African green monkey Vero E6 cells assessed as inhibition of viral cytopathic effect at 200 uM incubated for 72 hrs by CCK8 assay relative to control. Type of data set: functional. Also on record: scale not given: the % may be the effect or the level left.

Data set [8] has as its system SARS-CoV-2. The experiment in a line: Antiviral activity against Severe acute respiratory syndrome coronavirus 2 infected in African green monkey Vero E6 cells assessed as inhibition of viral cytopathic effect incubated for 72 hrs by CCK8 assay. In kind it is functional, organism-based. The settings on record: Severe acute respiratory syndrome coronavirus 2, Vero C1008, 72 h.

The test system of data set [9] is SARS-CoV-2. The experiment in a line: Antiviral activity against Severe acute respiratory syndrome coronavirus 2 infected in African green monkey Vero E6 cells assessed as reduction in viral RNA copies at 3.125 uM incubated for 48 hrs by RT-qPCR analysis relative to control. Type of data set: functional. Also on record: scale not given: the % may be the effect or the level left. A general note: Quantitative PCR measures a nucleic acid by following its amplification.

Data set [10] has as its system SARS-CoV-2. Description: Antiviral activity against Severe acute respiratory syndrome coronavirus 2 infected in African green monkey Vero E6 cells assessed as reduction in viral RNA copies at 6.25 uM incubated for 48 hrs by RT-qPCR analysis relative to control. Type of data set: functional. Also on record: scale not given: the % may be the effect or the level left.

In data set [11] the test system is SARS-CoV-2. Description: Antiviral activity against Severe acute respiratory syndrome coronavirus 2 infected in African green monkey Vero E6 cells assessed as reduction in viralN-terminal 6-histidine tagged RNA copies at 12.5 uM incubated for 48 hrs by RT-qPCR analysis relative to control. In kind it is functional. Also on record: scale not given: the % may be the effect or the level left.

Data set [12] concerns SARS-CoV-2. Description: Antiviral activity against Severe acute respiratory syndrome coronavirus 2 infected in African green monkey Vero E6 cells assessed as reduction in viral RNA copies at 50 uM incubated for 48 hrs by RT-qPCR analysis relative to control. Also on record: scale not given: the % may be the effect or the level left. In kind it is functional.
The subject of data set [13] is SARS-CoV-2. Description: Antiviral activity against Severe acute respiratory syndrome coronavirus 2 infected in African green monkey Vero E6 cells assessed as reduction in viral RNA copies at 100 uM incubated for 48 hrs by RT-qPCR analysis relative to control. Type of data set: functional. Also on record: scale not given: the % may be the effect or the level left.

As to `CCC(CC)COC(=O)[C@H](C)N[P@](=O)(OC[C@H]1O[C@@](C#N)(c2ccc3c(N)ncnn23)[C@H](O)[C@@H]1O)Oc1ccccc1`, the CC50 (in general, the concentration at which the toxic effect on the cells reaches its halfway point) in data set [1] is above 200 µM. Further, the Activity was 16.557% in data set [2]; 22.283% in [3]; 56.674% in data set [4]; 103.72% in [5]; 97.265% in data set [6]; 81.893% in [7].

Regarding `CCN1Cc2cc(OC)c(OC)cc2-c2cccc(N)c21`, the CC50 in [1] is above 200 µM. In addition, the EC50 – broadly, the midpoint of the concentration-response curve – in [8] was 3.69 µM. Also, the Activity stood at 42.07% in [2]; 44.04% in data set [3]; 69.61% in data set [4]; 73.32% in [5]; 87.56% in data set [6]; 97.85% in [7]. For the same compound, the Activity is given as 45.99% in [9]; 53.79% in data set [10]; 61.27% in [11]; 76.41% in [12]; 72.33% in data set [13].

Take `CCN1Cc2cc(OC)c(OC)cc2-c2cccc(NC(=O)C(F)(F)F)c21`: in [1], the CC50 is above 200 µM. In addition, in [8], the EC50 stood at 2.18 µM. Moreover, the Activity in [2] was 49.07%; in [3], 66.95%; in data set [4] it was 84.14%; in [5] it was 82.36%; in data set [6] it was 87.41%; in data set [7] it was 99.6%. For the same compound, the Activity in data set [9] came out at 56.23%; in data set [10] it was 54.85%; in data set [11], 68.79%; in data set [12] it was 68.9%; in data set [13], 97.83%.

The values above are taken from ChEMBL document CHEMBL5131398, “Novel nucleocapsid protein-targeting phenanthridine inhibitors of SARS-CoV-2” (Eur J Med Chem, 2022).
